In brackets after ≈: the same amount, converted by molar mass.
Columns and labels:
Assay type in all cases: functional
Candida albicans [1] = assay: Antifungal activity against Candida albicans SC5314 after 24 hrs by serial dilution method; details: SC5314, 24 h
How it was run: (§1)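 MIC by broth serial dilution per NCCLS/CLSI (M27-A3 yeasts, M38-A2 filamentous) in 96-well plates; ATCC strains plus clinical isolates; C. parapsilosis 22019 run as quality-control strain in every assay. Compounds dissolved in DMSO, serially diluted in growth medium; incubation 35 °C; MIC read at 24 h (Candida), 48 h (A. fumigatus), 72 h (C. neoformans).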

Candida albicans [2] = assay: Antifungal activity against Candida albicans Y0109 after 24 hrs by serial dilution method; details: Y0109, 24 h; how it was run: as §1
Candida parapsilosis = assay: Antifungal activity against Candida parapsilosis 22019 after 24 hrs by serial dilution method; details: Lodderomyces parapsilosis, 22019, 24 h; how it was run: as §1
Cryptococcus neoformans = assay: Antifungal activity against Cryptococcus neoformans 32609 after 72 hrs by serial dilution method; details: Cryptococcus neoformans, 32609, 72 h; how it was run: as §1
Nakaseomyces glabratus = assay: Antifungal activity against Candida glabrata 537 after 24 hrs by serial dilution method; details: Nakaseomyces glabratus, 537, 24 h; how it was run: as §1
Aspergillus fumigatus = assay: Antifungal activity against Aspergillus fumigatus 7544 after 48 hrs by serial dilution method; details: Aspergillus fumigatus, 7544, 48 h; how it was run: as §1

SMILES	MIC (Candida albicans [1])	MIC (Candida albicans [2])	MIC (Candida parapsilosis)	MIC (Cryptococcus neoformans)	MIC (Nakaseomyces glabratus)	MIC (Aspergillus fumigatus)
COc1ncc(-c2cc3c(s2)C(=O)N([C@H](C)[C@](O)(Cn2cncn2)c2ccc(F)cc2F)C3)cn1	0.0625 µg/mL (≈ 0.125 µM)	0.0625 µg/mL (≈ 0.125 µM)	0.0625 µg/mL (≈ 0.125 µM)	0.0625 µg/mL (≈ 0.125 µM)	0.25 µg/mL (≈ 0.501 µM)	4 µg/mL (≈ 8.02 µM)
C[C@@H](N1Cc2cc(-c3ccc(C#N)cc3)sc2C1=O)[C@](O)(Cn1cncn1)c1ccc(F)cc1F	0.0156 µg/mL (≈ 0.0317 µM)	0.0156 µg/mL (≈ 0.0317 µM)	0.0156 µg/mL (≈ 0.0317 µM)	0.0156 µg/mL (≈ 0.0317 µM)	0.125 µg/mL (≈ 0.254 µM)	4 µg/mL (≈ 8.14 µM)
C[C@@H](c1ncncc1F)[C@](O)(Cn1cncn1)c1ccc(F)cc1F [VORICONAZOLE]	0.0156 µg/mL (≈ 0.0447 µM)	0.0156 µg/mL (≈ 0.0447 µM)	0.0156 µg/mL (≈ 0.0447 µM)	0.0156 µg/mL (≈ 0.0447 µM)	0.0156 µg/mL (≈ 0.0447 µM)	0.25 µg/mL (≈ 0.716 µM)
C[C@@H](N1Cc2cc(-c3cncc(C#N)c3)sc2C1=O)[C@](O)(Cn1cncn1)c1ccc(F)cc1F	0.0156 µg/mL (≈ 0.0317 µM)	0.0312 µg/mL (≈ 0.0635 µM)	0.0156 µg/mL (≈ 0.0317 µM)	0.0312 µg/mL (≈ 0.0635 µM)	0.125 µg/mL (≈ 0.254 µM)	4 µg/mL (≈ 8.12 µM)
OC(Cn1cncn1)(Cn1cncn1)c1ccc(F)cc1F [FLUCONAZOLE]	0.25 µg/mL (≈ 0.816 µM)	0.25 µg/mL (≈ 0.816 µM)	1 µg/mL (≈ 3.27 µM)	4 µg/mL (≈ 13.1 µM)	1 µg/mL (≈ 3.27 µM)	> 64 µg/mL
C[C@@H](N1Cc2cc(-c3ccc(C#N)nc3)sc2C1=O)[C@](O)(Cn1cncn1)c1ccc(F)cc1F	0.125 µg/mL (≈ 0.254 µM)	0.0312 µg/mL (≈ 0.0635 µM)	0.125 µg/mL (≈ 0.254 µM)	0.125 µg/mL (≈ 0.254 µM)	0.5 µg/mL (≈ 1.02 µM)	8 µg/mL (≈ 16.2 µM)
C[C@@H](N1Cc2cc(-c3cccc(F)c3)sc2C1=O)[C@](O)(Cn1cncn1)c1ccc(F)cc1F	0.0156 µg/mL (≈ 0.0322 µM)	0.0625 µg/mL (≈ 0.129 µM)	0.125 µg/mL (≈ 0.258 µM)	0.0625 µg/mL (≈ 0.129 µM)	0.125 µg/mL (≈ 0.258 µM)	4 µg/mL (≈ 8.26 µM)
C[C@@H](N1Cc2cc(-c3cccc(Cl)c3)sc2C1=O)[C@](O)(Cn1cncn1)c1ccc(F)cc1F	0.0156 µg/mL (≈ 0.0311 µM)	0.0625 µg/mL (≈ 0.125 µM)	0.0625 µg/mL (≈ 0.125 µM)	0.125 µg/mL (≈ 0.25 µM)	0.125 µg/mL (≈ 0.25 µM)	8 µg/mL (≈ 16 µM)
C[C@@H](N1Cc2cc(-c3cccc(C#N)c3)sc2C1=O)[C@](O)(Cn1cncn1)c1ccc(F)cc1F	0.0625 µg/mL (≈ 0.127 µM)	0.0625 µg/mL (≈ 0.127 µM)	0.125 µg/mL (≈ 0.254 µM)	0.125 µg/mL (≈ 0.254 µM)	0.125 µg/mL (≈ 0.254 µM)	4 µg/mL (≈ 8.14 µM)
Cc1cccc(-c2cc3c(s2)C(=O)N([C@H](C)[C@](O)(Cn2cncn2)c2ccc(F)cc2F)C3)c1	0.0625 µg/mL (≈ 0.13 µM)	0.0625 µg/mL (≈ 0.13 µM)	0.125 µg/mL (≈ 0.26 µM)	0.125 µg/mL (≈ 0.26 µM)	0.0625 µg/mL (≈ 0.13 µM)	4 µg/mL (≈ 8.32 µM)
C[C@@H](N1Cc2cc(-c3ccncc3)sc2C1=O)[C@](O)(Cn1cncn1)c1ccc(F)cc1F	0.0156 µg/mL (≈ 0.0334 µM)	0.0312 µg/mL (≈ 0.0668 µM)	0.0312 µg/mL (≈ 0.0668 µM)	0.0156 µg/mL (≈ 0.0334 µM)	0.0625 µg/mL (≈ 0.134 µM)	1 µg/mL (≈ 2.14 µM)
C[C@@H](N1Cc2cc(-c3ccc(F)cc3)sc2C1=O)[C@](O)(Cn1cncn1)c1ccc(F)cc1F	0.0156 µg/mL (≈ 0.0322 µM)	0.0312 µg/mL (≈ 0.0645 µM)	0.0612 µg/mL (≈ 0.126 µM)	0.0625 µg/mL (≈ 0.129 µM)	0.125 µg/mL (≈ 0.258 µM)	4 µg/mL (≈ 8.26 µM)
COc1ncc(-c2cc3c(s2)CN([C@H](C)[C@](O)(Cn2cncn2)c2ccc(F)cc2F)C3=O)cn1	0.0156 µg/mL (≈ 0.0313 µM)	0.0156 µg/mL (≈ 0.0313 µM)	0.0156 µg/mL (≈ 0.0313 µM)	0.0156 µg/mL (≈ 0.0313 µM)	0.0156 µg/mL (≈ 0.0313 µM)	16 µg/mL (≈ 32.1 µM)
COc1cccc(-c2cc3c(s2)C(=O)N([C@H](C)[C@](O)(Cn2cncn2)c2ccc(F)cc2F)C3)c1	0.0625 µg/mL (≈ 0.126 µM)	0.0625 µg/mL (≈ 0.126 µM)	0.125 µg/mL (≈ 0.252 µM)	0.25 µg/mL (≈ 0.503 µM)	0.125 µg/mL (≈ 0.252 µM)	8 µg/mL (≈ 16.1 µM)
C[C@@H](N1Cc2cc(-c3cccnc3)sc2C1=O)[C@](O)(Cn1cncn1)c1ccc(F)cc1F	0.0156 µg/mL (≈ 0.0334 µM)	0.0156 µg/mL (≈ 0.0334 µM)	0.0312 µg/mL (≈ 0.0668 µM)	0.0312 µg/mL (≈ 0.0668 µM)	0.125 µg/mL (≈ 0.267 µM)	4 µg/mL (≈ 8.56 µM)
C[C@@H](N1Cc2cc(-c3cncnc3)sc2C1=O)[C@](O)(Cn1cncn1)c1ccc(F)cc1F	0.0312 µg/mL (≈ 0.0667 µM)	0.0156 µg/mL (≈ 0.0333 µM)	0.0625 µg/mL (≈ 0.133 µM)	0.0312 µg/mL (≈ 0.0667 µM)	0.125 µg/mL (≈ 0.267 µM)	4 µg/mL (≈ 8.54 µM)
C[C@@H](n1cnc2cc(Cl)ccc2c1=O)[C@](O)(Cn1cncn1)c1ccc(F)cc1F [ALBACONAZOLE]	0.0078 µg/mL (≈ 0.0181 µM)	0.0156 µg/mL (≈ 0.0361 µM)	0.0156 µg/mL (≈ 0.0361 µM)	0.0078 µg/mL (≈ 0.0181 µM)	0.0156 µg/mL (≈ 0.0361 µM)	0.25 µg/mL (≈ 0.579 µM)
C[C@@H](N1CCc2sc(-c3ccncc3)cc2C1)[C@](O)(Cn1cncn1)c1ccc(F)cc1F	0.25 µg/mL (≈ 0.535 µM)	0.5 µg/mL (≈ 1.07 µM)	0.5 µg/mL (≈ 1.07 µM)	0.5 µg/mL (≈ 1.07 µM)	4 µg/mL (≈ 8.56 µM)	> 32 µg/mL
C[C@@H](N1Cc2cc(-c3ccccc3)sc2C1=O)[C@](O)(Cn1cncn1)c1ccc(F)cc1F	0.0156 µg/mL (≈ 0.0334 µM)	0.0312 µg/mL (≈ 0.067 µM)	0.0625 µg/mL (≈ 0.134 µM)	0.0625 µg/mL (≈ 0.134 µM)	0.125 µg/mL (≈ 0.268 µM)	8 µg/mL (≈ 17.1 µM)
